Reference: ChEMBL document CHEMBL1155036, “Synthesis and biological activity of some new flavonyl-2,4-thiazolidinediones” (Bioorg Med Chem, 2008)

Experiments:
[1] = system: INS1; test: Insulinotropic activity in rat INS1 cells assessed as glucose-mediated insulin release at 1 ug/ml by radioimmunoassay relative to glucose; assay type: functional
How it was run: (§1)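 Rat INS-1 cells are grown 4–6 days to half confluence in RPMI with 10% FCS and penicillin/streptomycin. Cells are washed, then incubated 90 min at 37 °C in KRBH (10 mM HEPES, 0.5% BSA) at 5.6 mM glucose, with or without compound. Secreted insulin is measured by radioimmunoassay with a rat insulin standard and corrected for solvent (ethanol, DMSO). Results are normalized to 5.6 mM glucose = 100%. Mean ± SEM, N = 4–8; ANOVA with Newman–Keuls.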

[2] = system: INS1; test: Insulinotropic activity in rat INS1 cells assessed as glucose-mediated insulin release at 10 ug/ml by radioimmunoassay relative to glucose; assay type: functional; how it was run: as §1
[3] = target: Aldo-keto reductase family 1 member B1 (Rattus norvegicus) (UniProt P07943); test: Inhibition of rat kidney aldose reductase activity assessed as NADPH oxidation at 100 uM
How it was run: (§2)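 Assay in 0.067 M phosphate buffer, pH 6.2, with NADPH (2 × 10^-5 M final) and DL-glyceraldehyde substrate (5 × 10^-5 M final). The 340 nm absorbance decrease is followed for 5 min at 37 °C. Drug is added from a 10^-4 M stock in 50% DMF/50% methanol. Percent inhibition is measured at this single drug concentration, and IC50 from a concentration series. Triplicates; mean ± SD of three experiments.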

[4] = target: Aldo-keto reductase family 1 member B1 (Rattus norvegicus, UniProt P07943); test: Inhibition of rat kidney aldose reductase activity assessed as NADPH oxidation; how it was run: as §2

| SMILES | inhibition [3] [%] | IC50 [4] [nM] | Activity [1] [%] | Activity [2] [%] |
| --- | --- | --- | --- | --- |
| CCOC(=O)CN1C(=O)S/C(=C\c2ccc(-c3cc(=O)c4ccccc4o3)cc2)C1=O | 6.74 | – | 106.2 | 128.6 |
| O=C1NC(=O)/C(=C/c2cccc(-c3cc(=O)c4ccccc4o3)c2)S1 | 22.1 | – | 79.76 | 18.95 |
| CCOC(=O)CN1C(=O)S/C(=C\c2ccc3oc(-c4ccccc4)cc(=O)c3c2)C1=O | 14.4 | – | 93.28 | 98.52 |
| O=C1NC(=O)/C(=C/c2ccc3oc(-c4ccccc4)cc(=O)c3c2)S1 | 64.9 | 683 | 82.55 | 158.9 |
| COc1ccc(Cl)cc1C(=O)NCCc1ccc(S(=O)(=O)NC(=O)NC2CCCCC2)cc1 [GLYBURIDE] | – | – | 179.6 | – |
| O=C1NC(=O)/C(=C/c2ccc(-c3cc(=O)c4ccccc4o3)cc2)S1 | 88.7 | 432 | 55.7 | 23.79 |

Now from value to compound, other results behind:

| inhibition [3] [%] | IC50 [4] [nM] | SMILES | Activity [1] [%] | Activity [2] [%] |
| --- | --- | --- | --- | --- |
| 56.3 | 852 | O=C(O)CN1C(=O)S/C(=C\c2ccc3oc(-c4ccccc4)cc(=O)c3c2)C1=O | 101.3 | 80.92 |
| 44.6 | – | O=C(O)CN1C(=O)S/C(=C\c2ccc(-c3cc(=O)c4ccccc4o3)cc2)C1=O | 102.4 | 91.88 |
| 12.9 | – | CCOC(=O)CN1C(=O)S/C(=C\c2cccc(-c3cc(=O)c4ccccc4o3)c2)C1=O | 103.4 | 98.43 |
| 86.6 | 415 | O=C(O)CN1C(=O)S/C(=C\c2cccc(-c3cc(=O)c4ccccc4o3)c2)C1=O | 98.1 | 84.09 |
